Assay results published in publication PMC8995271 (Targeted Oncology, 2022).
“Also recorded” adds a separate entry of the source. Read-outs that look alike come from different tables or passages of the source.

Legend:
[1] = cited from earlier work
HER2 = conditions: read-out: half maximal inhibitory concentration for inhibiting the phosphorylation of HER2; ref [17], [23]–[26]; cited from earlier work
HER4 = conditions: read-out: half maximal inhibitory concentration for inhibiting the phosphorylation of HER4; ref [17], [23]–[26]; cited from earlier work
HER1 = conditions: read-out: half maximal inhibitory concentration for inhibiting the phosphorylation of HER1; ref [17], [23]–[26]; cited from earlier work
[2] = Paclitaxel pharmacokinetics in patients, cycle 1 day 1 and day 8; assay type: in vivo, human; conditions: for AUC(0-t): human, plasma, mean AUC0–24h of paclitaxel, cycle 1 day 1
[3] = Phase Ib dose-limiting toxicities and MTD determination; assay type: in vivo, human
[4] = Treatment-related adverse events; assay type: in vivo, human
[5] = tested on: advanced or metastatic solid tumors; experiment: Tumor response; assay type: in vivo, human
[6] = Varlitinib plasma pharmacokinetics in patients, cycle 1; assay type: in vivo; conditions: human, oral, mean AUC0–24h, cohorts pooled
Procedure, shortened: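 Blood samples taken in cycle 1 from patients on intermittent (4 days on/3 off) oral twice-daily varlitinib with weekly chemotherapy ± trastuzumab. Sampling was on cycle 1 day 5 at 0, 0.5, 1, 2, 5, 7 and 24 h after the varlitinib dose.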

[7] = cited from earlier work; remark: listed apart in the source
[8] = cohort A2: varlitinib 400 mg BD continuous + carboplatin + paclitaxel
[9] = cohort B (varlitinib + paclitaxel), n = 1

SMILES: CS(=O)(=O)CCNCc1ccc(-c2ccc3ncnc(Nc4ccc(OCc5cccc(F)c5)c(Cl)c4)c3c2)o1 [lapatinib]
- grade 3 and 4 diarrhea rate ([1]; combination of lapatinib and capecitabine): 12%
- grade 3 and 4 diarrhea rate ([1]; combination of lapatinib and letrozole): 8%

SMILES: CCOc1cc2ncc(C#N)c(Nc3ccc(OCc4ccccn4)c(Cl)c3)c2cc1NC(=O)/C=C/CN(C)C [neratinib, reference compound]
- IC50 (HER4): 19 nM
- IC50 (HER1): 12 nM
- IC50 (HER2): 39 nM

SMILES: CC(=O)O[C@H]1C(=O)[C@@]2(C)[C@H]([C@H](OC(=O)c3ccccc3)[C@]3(O)C[C@H](OC(=O)[C@H](O)[C@@H](NC(=O)c4ccccc4)c4ccccc4)C(C)=C1C3(C)C)[C@]1(OC(C)=O)CO[C@@H]1C[C@@H]2O [paclitaxel, reference compound]
- AUC(0-t) ([2]; varlitinib 300-mg intermittent dosing cohorts (A4, B1, C1)): 5010 ± 1860 ng·h/mL
- AUC(0-t) ([2]; varlitinib 400-mg intermittent dosing cohorts (A3, B2)): 6130 ± 2050 ng·h/mL

SMILES: C[C@@H]1COC(Nc2ccc3ncnc(Nc4ccc(OCc5nccs5)c(Cl)c4)c3c2)=N1 [varlitinib]
- effect of varlitinib on the pharmacokinetics (Cmax, AUC) of paclitaxel ([2]; paclitaxel 80 mg/m^2 weekly): Varlitinib was well tolerated and did not significantly affect the pharmacokinetics of paclitaxel
- DLT in cycle 1 (type = number of patients) [3, 8]: Febrile neutropenia = 3
- Number with DLTs [3, 8]: 3/5
- Number with DLTs ([3]; cohort A3: varlitinib 400 mg BD intermittent + carboplatin + paclitaxel): 2/4
- Number with DLTs ([3]; cohort A4: varlitinib 300 mg BD intermittent + carboplatin + paclitaxel): 2/6
- DLT G3/4 neutropenia, patients ([3]; cohort A (varlitinib + carboplatin + paclitaxel), n = 6 of 18): 33.3%
- Number with DLTs ([3]; cohort B1: varlitinib 300 mg BD intermittent + weekly paclitaxel): 0/6
- DLT in cycle 1 (type = number of patients) ([3]; cohort B2: varlitinib 400 mg BD intermittent + paclitaxel): Febrile neutropenia = 1; also recorded: G3 transaminitis =1
- Number with DLTs ([3]; cohort B2: varlitinib 400 mg BD intermittent + weekly paclitaxel): 2/4
- DLT in cycle 1 (type = number of patients) ([3]; cohort B3: varlitinib 300 mg BD continuous + paclitaxel): G3 diarrhea = 1
- Number with DLTs ([3]; cohort B3: varlitinib 300 mg BD continuous + weekly paclitaxel): 4/6
- DLT G3 diarrhea, patients [3, 9]: 6.25%
- DLT G3 transaminitis, patients [3, 9]: 6.25%
- DLT G3/4 neutropenia, patients ([3]; cohort B (varlitinib + paclitaxel), n = 3 of 16): 18.8%
- recommended phase II dose of varlitinib for the triplet combination ([3]; intermittently, with weekly paclitaxel and 3-weekly subcutaneous trastuzumab 600 mg): 300 mg
- IC50 (HER4): 4 nM
- all grade pneumonitis rate [4]: 5.4%
- patients with reduction in left ventricular ejection fraction or cardiomyopathy ([4]; all cohorts): None
- treatment-related mortality ([4]; all cohorts): no treatment-related mortality
- any grade AE diarrhea ([4]; overall, all cohorts (n = 37)): 70.2%
- any grade AE fatigue ([4]; overall, all cohorts (n = 37)): 67.5%
- any grade AE neutropenia ([4]; overall, all cohorts (n = 37)): 45.9%
- grade 3 and above AE hyponatremia ([4]; overall, all cohorts (n = 37)): 16.2%
- grade 3 and above AE hypophosphatemia ([4]; overall, all cohorts (n = 37)): 13.5%
- grade 3 and above AE neutropenia ([4]; overall, all cohorts (n = 37)): 40.5%
- median duration on study treatment ([5]; all patients, range 0.1–17.1 months): 3.0 months
- median PFS ([5]; all patients, range 0.3–17.1 months): 3.7 months
- overall response rate ([5]; entire cohort, 11/37): 29.7%
- partial response rate ([5]; excluding the two subjects with non-metastatic breast cancer, 10/30): 33.3%
- stable disease ([5]; excluding the two subjects with non-metastatic breast cancer, 13/30): 43.3%
- stable disease as best response ([5]; patients evaluable for response, 13/31): 41.9%
- median duration on study treatment ([5]; patients who achieved a partial response, range 2.2–17.1 months): 5.0 months
- objective responses ([5]; varlitinib 300 mg continuous, 1/5 evaluable): 20%
- objective responses ([5]; varlitinib 300 mg intermittent, 4/14 evaluable): 28.6%
- objective responses ([5]; varlitinib 400 mg continuous, 2/5 evaluable): 40%
- objective responses ([5]; varlitinib 400 mg intermittent, 3/6 evaluable): 50%
- objective responses ([5]; varlitinib 500 mg continuous, 1/1 evaluable): 100%
- AUC(0-t) ([6]; 300-mg intermittent dosing): 44000 ng·h/mL
- AUC(0-t) ([6]; 400-mg intermittent dosing): 75600 ng·h/mL
- IC50 (HER1): 7 nM
- IC50 (HER2): 2 nM
- maximum tolerated dose (MTD) ([7]; monotherapy (ARRAY 543-103), continuous dose twice a day): 500 mg
- median half-life ([7]; reported in other studies): 5 to 7 h
- febrile neutropenia, patients ([7]; varlitinib in combination with 3-weekly docetaxel, phase I study): 7%
